Activity data for 26 compounds are collected here from ChEMBL document CHEMBL1149716, “Synthesis and antidiabetic activity of 2,5-disubstituted-3-imidazol-2-yl-pyrrolo[2,3-b]pyridines and thieno[2,3-b]pyridines” (2007).

Activity calls are given as the source filed them. The rule behind the calls is not given here.

Experiment [1] in a line: Insulinotropic activity in rat RIN5F cells assessed as glucose dependent insulin secretion per ug of total protein at 0.1 uM. Format: functional. In short, it runs like this: (§1)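 RIN5F cells seeded at 0.2×10^6 per well and grown overnight to 80% confluence. Preincubated 40 min in Krebs-Ringer Hepes buffer (1.1 mM glucose, 0.5% BSA, pH 7.4). Then exposed 30 min at 37 °C to compound with 16.7 mM glucose. Supernatant insulin by rat insulin ELISA, normalized to total protein (pg/μg/h). n = 3, mean ± SD.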

The nature of experiment [2]: Insulinotropic activity in rat RIN5F cells assessed as glucose dependent insulin secretion per ug of total protein at 1 uM. Format: functional. An outline of the steps:
as §1

The nature of experiment [3]: Insulinotropic activity in rat RIN5F cells assessed as glucose dependent insulin secretion per ug of total protein at 10 uM. Format: functional. An outline of the steps: as §1
Experiment [4] relates to Mus musculus. The experiment is described as follows: Antidiabetic activity in ip dosed overnight fasted C57BL/6J mouse assessed as serum insulin level by ELISA. Format: functional, organism-based. An outline of the steps: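 Male C57BL/6J mice (8–12 weeks, 25–30 g), randomized into groups of n = 6 by fed glucose and fasted overnight. Single ip dose of 1, 10 or 100 μM/kg/10 mL, suspended in normal saline (saline vehicle control). Retro-orbital blood taken under light ether at 30 min. Serum stored at -70 °C, then assayed by rat/mouse insulin ELISA. Mean ± SEM.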

Experiment [5] has as its system Mus musculus. The experiment in a line: Antidiabetic activity in overnight fasted C57BL/6J mouse assessed as reduction in serum glucose level at 1 uM to 100 uM, ip after 120 mins. Format: functional, organism-based. An outline of the steps: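 Male C57BL/6J mice (8–12 weeks, 25–30 g), n = 6 per group, fasted overnight. Single ip dose of 1, 10 or 100 μM/kg/10 mL in saline (saline vehicle control). Retro-orbital blood under light ether at 0, 30, 60 and 120 min. Serum glucose by GOD/POD method, duplicate samples. Baseline-corrected curves and 0–120 min AUC; mean ± SEM.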

Experiment [6] can be described thus: Insulinotropic activity in rat RIN5F cells assessed as insulin secretion per ug of total protein at 0.1 uM. Format: functional. In short, it runs like this: (§2)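 RIN5F cells seeded at 0.2×10^6 per well, grown overnight to 80% confluence, then preincubated 40 min in Krebs-Ringer Hepes buffer (1.1 mM glucose, 0.5% BSA, pH 7.4). Incubated 30 min at 37 °C with compound in the absence of glucose (0 mM). Secreted insulin by rat insulin ELISA, normalized to total protein (pg/μg/h). n = 3, mean ± SD.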

Experiment [7] can be described thus: Insulinotropic activity in rat RIN5F cells assessed as insulin secretion per ug of total protein at 1 uM. In kind it is functional. In short, it runs like this: as §2
Experiment [8] is described as follows: Insulinotropic activity in rat RIN5F cells assessed as insulin secretion per ug of total protein at 10 uM. Format: functional. An outline of the steps: as §2
The test system of experiment [9] is Mus musculus. The experiment in a line: Antidiabetic activity in overnight fasted C57BL/6J mouse assessed as reduction in serum glucose level at 1 uM to 100 uM, ip after 30 mins. Format: functional, organism-based. An outline of the steps: (§3)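 Male C57BL/6J mice (8–12 weeks, 25–30 g, bred in-house) randomized into groups (n = 6) by fed glucose, fasted overnight with water ad libitum. Compounds suspended in normal saline given ip at 1, 10 and 100 μM/kg/10 mL right after 0 min bleed. Retro-orbital blood under light ether at 0, 30, 60, 120 min; serum glucose by GOD/POD method, duplicate samples; mean ± SEM.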

For experiment [10], the system named is Mus musculus. The experiment in a line: Antidiabetic activity in overnight fasted C57BL/6J mouse assessed as reduction in serum glucose level at 1 uM to 100 uM, ip after 60 mins. Format: functional, organism-based. In short, it runs like this:
as §3

On to `Clc1cnc2scc(C3=NCCN3)c2c1`, for which the results for the Activity in experiment [1], in experiment [2] and in experiment [3] were 12.6 pg/h, 15 pg/µg/h and 29 pg/h, respectively.

On to `Cc1[nH]c2ncccc2c1C1=NCCN1`, for which the Activity in experiment [1] was determined as 14.9 pg/h; in experiment [2], 18 pg/µg/h; in experiment [3] it was 32.4 pg/h.

`c1ccc(-c2sc3ncccc3c2C2=NCCN2)cc1`: the Activity in [1] was found to be 14.7 pg/h; in experiment [2], 18 pg/µg/h; in [3], 31.9 pg/h.

For the compound `Clc1cnc2[nH]c(C3CCCCC3)c(C3=NCCN3)c2c1`, the values for the Activity in experiment [1], in experiment [2] and in [3] were 12.6 pg/h, 15 pg/µg/h and 28.9 pg/h, respectively.

On to `CCc1[nH]c2ncc(Cl)cc2c1C1=NCCN1`, for which the Activity in experiment [1] worked out at 18.9 pg/h; in [2] it was 26.1 pg/µg/h; in experiment [3], 39.9 pg/h.

For the compound `CCc1sc2ncccc2c1C1=NCCN1`, the figures for the Activity in experiment [1], in experiment [2] and in experiment [3] were 13 pg/h, 15.5 pg/µg/h and 29.1 pg/h, respectively.

Consider `Clc1cnc2[nH]cc(C3=NCCN3)c2c1`, for which the Activity in experiment [1] amounted to 12.4 pg/h; in [2] it was 15.2 pg/µg/h; in [3] it was 29.6 pg/h.

In the case of `Cc1sc2ncc(Cl)cc2c1C1=NCCN1`, the Activity result is “Dose-dependent effect” in the experiment on Mus musculus [4], 19.2 pg/h in [1], 27.5 pg/µg/h in experiment [2] and 41.5 pg/h in experiment [3]. Moreover, in the experiment on Mus musculus [5], the result was Active.

In the case of `CCCCNC(=O)NS(=O)(=O)c1ccc(C)cc1` [TOLBUTAMIDE], the Activity in experiment [1] stood at 20 pg/h; in experiment [3] it was 35.2 pg/h; in experiment [6], 19.7 pg/h; in experiment [7], 20.7 pg/h; in experiment [8], 34.4 pg/h.

In the case of `c1cnc2scc(C3=NCCN3)c2c1`, the Activity was determined as 12.2 pg/h in experiment [1], 14.2 pg/µg/h in [2] and 28.2 pg/h in experiment [3].

On to `Clc1cnc2sc(C3CCCCC3)c(C3=NCCN3)c2c1`, for which the Activity in experiment [1] is 12.9 pg/h; in experiment [2], 15.1 pg/µg/h; in [3], 28.7 pg/h.

In the case of `CCc1sc2ncc(Cl)cc2c1C1=NCCN1`, the Activity is 18.5 pg/h in [1], 26.5 pg/µg/h in experiment [2] and 39.8 pg/h in experiment [3].

As for `c1ccc(-c2[nH]c3ncccc3c2C2=NCCN2)cc1`, the Activity in [1] turned out to be 14.1 pg/h; in experiment [2], 18.1 pg/µg/h; in [3], 32.5 pg/h.

As for `c1cnc2sc(C3CCCCC3)c(C3=NCCN3)c2c1`, the results for the Activity in [1], in experiment [2] and in experiment [3] were 12.6 pg/h, 14.7 pg/µg/h and 28.1 pg/h, respectively.

Take `c1ccc(Cc2sc3ncccc3c2C2=NCCN2)cc1`: the Activity is 14.4 pg/h in experiment [1], 18.8 pg/µg/h in experiment [2] and 31.6 pg/h in [3].

In the case of `Clc1cnc2sc(-c3ccccc3)c(C3=NCCN3)c2c1`, the Activity in experiment [1] stood at 18 pg/h; in experiment [2], 25.4 pg/µg/h; in [3], 39 pg/h.

In the case of `Clc1cnc2[nH]c(Cc3ccccc3)c(C3=NCCN3)c2c1`, the Activity was 14.4 pg/h in experiment [1], 18.3 pg/µg/h in experiment [2] and 31.9 pg/h in experiment [3].

On to `c1cnc2[nH]c(C3CCCCC3)c(C3=NCCN3)c2c1`, for which the Activity stood at 12.4 pg/h in [1], 14.3 pg/µg/h in experiment [2] and 28 pg/h in experiment [3].

Turning to `Clc1cnc2sc(Cc3ccccc3)c(C3=NCCN3)c2c1`, the Activity came to 13.9 pg/h in experiment [1], 18.2 pg/µg/h in experiment [2] and 31.9 pg/h in [3].

Turning to `c1ccc(Cc2[nH]c3ncccc3c2C2=NCCN2)cc1`, the Activity worked out at 14.8 pg/h in [1], 18.2 pg/µg/h in experiment [2] and 32.6 pg/h in experiment [3].

For the compound `c1cnc2[nH]cc(C3=NCCN3)c2c1`, the Activity in [1] was found to be 12.1 pg/h; in experiment [2], 14.1 pg/µg/h; in experiment [3] it was 28 pg/h.

Regarding `Cc1[nH]c2ccc(Cl)cc2c1C1=NCCN1`, the outcome with Mus musculus [9] and in the experiment on Mus musculus [10] was Active. The Activity in [1] was found to be 16.3 pg/h; in experiment [2] it was 22.4 pg/µg/h; in experiment [3], 36.5 pg/h.

`CCc1[nH]c2ncccc2c1C1=NCCN1`: the Activity was 13.3 pg/h in experiment [1], 16.4 pg/µg/h in experiment [2] and 29.1 pg/h in experiment [3].

Consider `Clc1cnc2[nH]c(-c3ccccc3)c(C3=NCCN3)c2c1`, for which the Activity in experiment [1] worked out at 18.2 pg/h; in experiment [2], 25.5 pg/µg/h; in experiment [3], 39.2 pg/h.

With `Cc1[nH]c2ncc(Cl)cc2c1C1=NCCN1`, the Activity result in the experiment on Mus musculus [4] is “Dose-dependent effect”; in experiment [1] it was 19.3 pg/h; in [2], 27.7 pg/µg/h; in experiment [3], 41.7 pg/h. Besides, the result in the experiment on Mus musculus [5] was Active.

Take `Cc1sc2ncccc2c1C1=NCCN1`: the Activity in experiment [1] is 14.5 pg/h; in [2], 18.9 pg/µg/h; in experiment [3], 31.8 pg/h.
